Consider one molecule from ChEMBL document CHEMBL1125621, “Muscarinic receptor binding and activation of second messengers by substituted N-methyl-N-[4-(1-azacycloalkyl)-2-butynyl]acetamides” (1991).

Molecules are shown by their SMILES.

Assay [1] concerns the target T1, Muscarinic acetylcholine receptor (Rattus norvegicus) (UniProt P08482+P08483+P08485+P08911+P10980). In words: Displacement of [3H]N-methylscopolamine ([3H]NMS) binding at muscarinic acetylcholine receptor in rat cerebral cortical membranes. Type of assay: cell membranes. On the set-up: concentration or dose not given beside the values. Particulars: Membrane. An outline of the steps: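 Rat (Sprague-Dawley, either sex, 200 g) forebrain membranes, homogenized and washed in 50 mM sodium phosphate pH 7.4. 200-300 μg membrane incubated with 0.5 nM [3H]NMS plus compound (single concentration, 100 μM) in phosphate-buffered saline, 60 min at 37 °C. Filtered on glass fiber, scintillation counted. Nonspecific binding defined with 1 μM atropine. Triplicate. Reported as percent displacement.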

In assay [2] the target is T1, Muscarinic acetylcholine receptor (Rattus norvegicus). In words: Evaluated for displacement of [3H]oxotremorine-M binding ([3H]OXO-M) at muscarinic acetylcholine receptor in rat forebrain membranes. Type of assay: cell membranes. The arrangement: concentration or dose not given beside the values. Particulars: Membrane. In a few lines: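 Sprague-Dawley rat forebrain membranes. Incubated with 2.7 nM [3H]Oxo-M in 50 mM NaPO4, 2 mM MgCl2, pH 7.4, 20 min at 37 °C. Filtered on glass fiber presoaked in 0.05% polyethylenimine. Nonspecific binding defined with 1 μM atropine. Single concentration 1 μM, triplicate, averaged over two to five trials. Read-out is percent displacement of specific binding.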

A further assay concerns A9. In words: Increase in phosphoinositide (PI) metabolism in A9L-m1 cells at 100 uM. The class given is functional, Mus musculus.
The target in assay [3] is Muscarinic acetylcholine receptor M3 (Mus musculus) (UniProt Q9ERZ3). Briefly: Increase in phosphoinositide (PI) metabolism in A9L-cholinergic receptor, muscarinic 3 expressing cells was measured at 100 uMolar. Particulars: 100 uM. The class given is functional. In a few lines:
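A9L fibroblasts transfected with m3 receptor, grown in DMEM with 10% newborn calf serum. Labeled overnight with [3H]myo-inositol, preincubated 5 min at 37 °C in 10 mM LiCl DMEM-Hepes. Compound at 100 μM final, 30 min at 37 °C. Labeled inositol phosphates extracted by ion exchange. Result expressed as percent of the oxotremorine-M response, duplicate determinations.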

The target of assay [4] is T2, cyclic AMP phosphoprotein (Rattus norvegicus) (UniProt Q712U5).
T2 sequence (whole entry): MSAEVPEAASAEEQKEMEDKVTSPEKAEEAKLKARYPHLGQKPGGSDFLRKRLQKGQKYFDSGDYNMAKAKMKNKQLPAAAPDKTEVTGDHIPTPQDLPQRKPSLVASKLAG
In words: The percent inhibition of cyclic AMP(cAMP) formation in NG108-15 cells expressed in m40AChR was measured. Particulars: concentration not given here. Type of assay: functional, cell-based. An outline of the steps: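 NG108-15 cells expressing m4 receptors; compound at 100 μM. Cyclic AMP inhibition expressed as percent of Oxo-M (100%), average of two or three trials.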

Chain of Muscarinic acetylcholine receptor M3 (Mus musculus) (Q9ERZ3 whole entry): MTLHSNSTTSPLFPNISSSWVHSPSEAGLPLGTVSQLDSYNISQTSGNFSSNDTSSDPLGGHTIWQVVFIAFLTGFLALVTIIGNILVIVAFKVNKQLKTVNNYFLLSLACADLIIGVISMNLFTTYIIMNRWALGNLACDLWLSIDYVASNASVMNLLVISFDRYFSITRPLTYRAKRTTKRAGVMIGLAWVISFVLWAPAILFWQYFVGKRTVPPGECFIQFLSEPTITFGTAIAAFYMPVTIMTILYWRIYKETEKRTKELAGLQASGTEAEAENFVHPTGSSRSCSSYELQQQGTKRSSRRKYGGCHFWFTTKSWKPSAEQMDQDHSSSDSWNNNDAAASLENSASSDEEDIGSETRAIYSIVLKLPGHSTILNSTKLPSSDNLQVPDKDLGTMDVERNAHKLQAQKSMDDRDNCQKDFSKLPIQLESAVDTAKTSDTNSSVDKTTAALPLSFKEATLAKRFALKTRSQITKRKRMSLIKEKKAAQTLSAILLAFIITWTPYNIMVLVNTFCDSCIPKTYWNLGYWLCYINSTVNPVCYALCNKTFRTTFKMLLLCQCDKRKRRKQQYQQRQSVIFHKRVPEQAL

In general, inhibition refers to the share of the control response that was lost under treatment. `CC(=O)N(C)CC#CCN1CCC[C@H]1CF.O=C(O)C(=O)O`: the Displacement in assay [1] stood at 53.8%; in assay [2], 50.5%. Also, the values for the PI turnover (with A9; in assay [3]) were 11.1 and 10.6, respectively. In addition, the inhibition in assay [4] is 62.4%.
